Source: ChEMBL document CHEMBL4014308, “Amphiphilic Tobramycin-Lysine Conjugates Sensitize Multidrug Resistant Gram-Negative Bacteria to Rifampicin and Minocycline” (J Med Chem, 2017)
≈ marks a conversion by molar mass, not a printed value. Calls of active or inactive are those of the source. No cut-off for these calls is given here.

What was measured:
Type in all cases: functional
[1] = test system: Acinetobacter baumannii; assay: Antibacterial activity against multidrug-resistant Acinetobacter baumannii AB031 after 18 hrs by microtiter dilution assay; conditions: AB031, 18 h
Procedure, shortened: (§1)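 Broth microdilution following CLSI guidelines. An overnight culture was adjusted to 0.5 McFarland in saline, then diluted 1:50 in Mueller-Hinton broth. This inoculum was added in equal volume to 2-fold serial dilutions of agent in MHB and incubated 18 h at 37 °C. MIC was the lowest concentration with no visible growth.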

[2] = test system: Pseudomonas aeruginosa; assay: Antibacterial activity against Pseudomonas aeruginosa PAO1 after 25 serial passages at 0.125 times MIC by microtiter dilution assay
[3] = test system: Acinetobacter baumannii; assay: Antibacterial activity against multidrug-resistant Acinetobacter baumannii AB030 after 18 hrs by microtiter dilution assay; conditions: AB030, 18 h; procedure, shortened: as §1
[4] = test system: Pseudomonas aeruginosa; assay: Bactericidal activity against Pseudomonas aeruginosa PAO1 at 0.125 times antibacterial MIC after 6 hrs
[5] = test system: Acinetobacter baumannii; assay: Antibacterial activity against multidrug-resistant Acinetobacter baumannii AB027 after 18 hrs by microtiter dilution assay; conditions: AB027, 18 h; procedure, shortened: as §1
[6] = test system: Pseudomonas aeruginosa; assay: Antibacterial activity against multidrug/extremely drug-resistant/colistin-susceptible Pseudomonas aeruginosa isolate P262-101856 infected in Galleria mellonella assessed as mortality at 75 mg/kg after 24 hrs relative to control; conditions: isolate P262-101856, 24 h
Procedure, shortened: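 Galleria mellonella larvae (about 250 mg, used within 7 days; 15 per group) were injected with 10 µL of XDR P. aeruginosa P262 at 1.0×10^3 CFU/mL. At 2 h they received a single 10 µL injection: monotherapy at 75 mg/kg, or combinations at 12.5+12.5 to 75+75 mg/kg. PBS vehicle served as control. Survival was scored over 24 h at 37 °C.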

[7] = test system: Acinetobacter baumannii; assay: Antibacterial activity against multidrug-resistant Acinetobacter baumannii 110193 after 18 hrs by microtiter dilution assay; conditions: Acinetobacter baumannii, 110193, 18 h; procedure, shortened: as §1
[8] = test system: Enterobacter cloacae; assay: Antibacterial activity against multidrug-resistant Enterobacter cloacae 117029 after 18 hrs by microtiter dilution assay; conditions: Enterobacter cloacae, 117029, 18 h; procedure, shortened: as §1
[9] = test system: Pseudomonas aeruginosa; assay: Antibacterial activity against multidrug/extremely drug-resistant/colistin-susceptible Pseudomonas aeruginosa isolate 101885 after 18 hrs by microtiter dilution assay; conditions: isolate 101885, 18 h; procedure, shortened: as §1
[10] = test system: Pseudomonas aeruginosa; assay: Antibacterial activity against multidrug/extremely drug-resistant/colistin-resistant Pseudomonas aeruginosa isolate 91433 after 18 hrs by microtiter dilution assay; conditions: isolate 91433, 18 h; procedure, shortened: as §1
[11] = test system: Pseudomonas aeruginosa; assay: Antibacterial activity against multidrug/extremely drug-resistant/colistin-susceptible Pseudomonas aeruginosa isolate 100036 after 18 hrs by microtiter dilution assay; conditions: isolate 100036, 18 h; procedure, shortened: as §1
[12] = test system: Pseudomonas aeruginosa; assay: Bactericidal activity against Pseudomonas aeruginosa PAO1 at 4 times antibacterial MIC after 2 hrs
Procedure, shortened: (§2)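 Time-kill with P. aeruginosa PAO1. A 0.5 McFarland suspension was diluted 1:50 in LB broth and exposed to agent in PBS (pH 7.2) at 1/2×, 1×, 2× or 4× MIC at 37 °C for 6 h. Samples at 0, 10, 30, 60, 90, 120, 240 and 360 min were serially diluted in PBS, plated on LB agar, and colonies counted after 20 h at 37 °C.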

[13] = test system: Pseudomonas aeruginosa; assay: Antibacterial activity against multidrug/extremely drug-resistant/colistin-susceptible Pseudomonas aeruginosa isolate P262-101856 after 18 hrs by microtiter dilution assay; conditions: isolate P262-101856, 18 h; procedure, shortened: as §1
[14] = test system: Pseudomonas aeruginosa; assay: Antibacterial activity against multidrug/extremely drug-resistant/colistin-susceptible Pseudomonas aeruginosa isolate P264-104354 after 18 hrs by microtiter dilution assay; conditions: isolate P264-104354, 18 h; procedure, shortened: as §1
[15] = test system: Pseudomonas aeruginosa; assay: Antibacterial activity against Pseudomonas aeruginosa PAO1 after 18 hrs by microtiter dilution assay; conditions: PAO1, 18 h; procedure, shortened: as §1
[16] = test system: Klebsiella pneumoniae; assay: Antibacterial activity against multidrug-resistant Klebsiella pneumoniae 116381 after 18 hrs by microtiter dilution assay; conditions: Klebsiella pneumoniae, 116381, 18 h; procedure, shortened: as §1
[17] = test system: Pseudomonas aeruginosa; assay: Antibacterial activity against multidrug/extremely drug-resistant/colistin-resistant Pseudomonas aeruginosa isolate 101243 after 18 hrs by microtiter dilution assay; conditions: isolate 101243, 18 h; procedure, shortened: as §1
[18] = test system: Pseudomonas aeruginosa; assay: Antibacterial activity against multidrug/extremely drug-resistant/colistin-susceptible Pseudomonas aeruginosa isolate P259-96918 after 18 hrs by microtiter dilution assay; conditions: isolate P259-96918, 18 h; procedure, shortened: as §1
[19] = test system: Pseudomonas aeruginosa; assay: Bactericidal activity against Pseudomonas aeruginosa PAO1 at 4 times antibacterial MIC after 6 hrs; procedure, shortened: as §2
[20] = test system: Pseudomonas aeruginosa; assay: Antibacterial activity against Pseudomonas aeruginosa PAO1 assessed as ratio of MIC after 25 serial passages to MIC before 25 serial passages by microtiter dilution assay
Procedure, shortened: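 Sequential passaging of wild-type PAO1 with single drugs or drug combinations. MIC was tested in MHB for 18 h. Cells from the well at half the MIC were adjusted to 0.5 McFarland in saline, diluted 1:50 in fresh MHB and used for the next MIC test. This was repeated for 25 passages, and the fold change in MIC was plotted against passage number.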

CO[C@H]1/C=C/O[C@@]2(C)Oc3c(C)c(O)c4c(O)c(c(/C=N/N5CCN(C)CC5)c(O)c4c3C2=O)NC(=O)/C(C)=C\C=C\[C@H](C)[C@H](O)[C@@H](C)[C@@H](O)[C@@H](C)[C@H](OC(C)=O)[C@@H]1C [RIFAMPIN]
MIC [1]: 2 µg/mL (≈ 2.43 µM) | Activity [2]: Active | MIC [3]: > 256 µg/mL | Activity [4]: inactive | MIC [5]: 2 µg/mL (≈ 2.43 µM) | mortality at 75 mg/kg [6]: 100% | MIC [7]: 2 µg/mL (≈ 2.43 µM) | MIC [8]: 16 µg/mL (≈ 19.4 µM) | MIC [9]: 16 µg/mL (≈ 19.4 µM) | MIC [10]: 16 µg/mL (≈ 19.4 µM) | MIC [11]: 16 µg/mL (≈ 19.4 µM) | Activity [12]: Active | MIC [13]: 1020 µg/mL (≈ 1240 µM) | MIC [14]: 16 µg/mL (≈ 19.4 µM) | MIC [15]: 16 µg/mL (≈ 19.4 µM) | MIC [16]: 1020 µg/mL (≈ 1240 µM) | MIC [17]: 8 µg/mL (≈ 9.72 µM) | MIC [18]: 16 µg/mL (≈ 19.4 µM)

CN(C)c1ccc(O)c2c1C[C@H]1C[C@H]3[C@H](N(C)C)C(O)=C(C(N)=O)C(=O)[C@@]3(O)C(O)=C1C2=O [MINOCYCLINE]
Activity [19]: Active | MIC [1]: 2 µg/mL (≈ 4.37 µM) | MIC [3]: 4 µg/mL (≈ 8.74 µM) | Activity [4]: inactive | MIC [5]: 1 µg/mL (≈ 2.19 µM) | Ratio [20]: 16 | mortality at 75 mg/kg [6]: 100% | MIC [7]: 2 µg/mL (≈ 4.37 µM) | MIC [8]: 128 µg/mL (≈ 280 µM) | MIC [9]: 32 µg/mL (≈ 69.9 µM) | MIC [10]: 64 µg/mL (≈ 140 µM) | MIC [11]: 32 µg/mL (≈ 69.9 µM) | MIC [13]: 256 µg/mL (≈ 560 µM) | MIC [14]: 64 µg/mL (≈ 140 µM) | MIC [15]: 8 µg/mL (≈ 17.5 µM) | MIC [16]: 128 µg/mL (≈ 280 µM) | MIC [17]: 4 µg/mL (≈ 8.74 µM) | MIC [18]: 32 µg/mL (≈ 69.9 µM)
